Screening data from PubChem BioAssay.
A selection: hits, their analogues and other compounds. The true share with any hit is near 3.5%.
PREPL inhibitor: human PREPL enzyme inhibition. hit rate 0.68% among 320,000. recombinant PREPL, fluorescence polarization activity-based probe. Q4J6C6. inhibition, % at 5.96 µM; in the data active = inhibition above about 43%;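 also: 0% = enzyme with DMSO and 100% = wells lacking enzyme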
Apaf1 inhib: blocks human Apaf-1 apoptosome activity | O14727 | reconstituted apoptosome caspase-3 activity, DEVD-Rh110 fluorescence | inhibition, % at 20 µM | hit rate 0.71% among 330,000 | AID 489030; active = inhibition of at least 40% at 20 µM;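 also: plate controls were DMSO wells for no effect and DEVD-CHO caspase inhibitor wells for full effect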
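Assay system – apoptosome proteins · Medium – Hepes buffer, pH 7.5 · Also added – cytochrome c with DEVD-Rh110 · Timing – 30 min compound preincubation, 50 min activation, room temperature · Detection – Rh110 fluorescence, excitation 480 nm, emission 540 nm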
pPAFAH FP inh: inhibitors of human plasma PAF acetylhydrolase (pPAFAH); Q13093; recombinant pPAFAH, FP-rhodamine probe fluorescence polarization; inhibition, % at 3.39 µM; hit rate 1.5% among 330,000; AID 463082;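 active = inhibition above the mean inhibition across the screen plus 3 SD, cut at about 25% in these data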;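 also: inhibitors block binding of the rhodamine activity-based probe so polarization drops; 0% = enzyme with DMSO and 100% = wells lacking pPAFAH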
PAFAH2 inh: PAFAH2 (human) inhibition; Q99487; inhibition, % at 3.39 µM; recombinant PAFAH2, FP-rhodamine activity probe, fluorescence polarization; hit rate 0.99% among 340,000;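 active = inhibition above the mean over all tested compounds plus 3 SD, cut at about 30% in these data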;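 also: inhibitors block probe labeling of enzyme so polarization drops; 0% = enzyme with DMSO and 100% = wells lacking PAFAH2 protein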
PAFAH1B2 inh: inhibitors of human PAFAH1B2. P68402. recombinant PAFAH1B2, FP-rhodamine activity probe, fluorescence polarization. inhibition, % at 3.39 µM. hit rate 1.2% among 340,000;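 active = inhibition above the mean of all tested compounds plus 3 SD, cut at about 24% in these data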;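 also: 0% = enzyme with DMSO and 100% = wells lacking PAFAH1B2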
Target sequence (P68402 whole entry, looked up): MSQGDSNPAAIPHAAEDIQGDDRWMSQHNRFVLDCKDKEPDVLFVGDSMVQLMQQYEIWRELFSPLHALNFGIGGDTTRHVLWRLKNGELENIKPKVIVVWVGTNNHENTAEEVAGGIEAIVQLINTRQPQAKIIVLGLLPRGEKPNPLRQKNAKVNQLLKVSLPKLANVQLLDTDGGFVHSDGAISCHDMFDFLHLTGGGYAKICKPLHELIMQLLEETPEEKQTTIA
PAFAH1B3 FP inh: PAFAH1B3 (human) inhibition; recombinant PAFAH1B3, FP-rhodamine probe, fluorescence polarization; hit rate 0.28% among 340,000; inhibition, % at 3.39 µM; Q15102;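 active = inhibition above the screen-wide average of all tested compounds plus 3 SD, cut at about 25% in these data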;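 also: 0% = enzyme with DMSO only and 100% = wells lacking PAFAH1B3 protein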
Target sequence (Q15102 whole entry, looked up): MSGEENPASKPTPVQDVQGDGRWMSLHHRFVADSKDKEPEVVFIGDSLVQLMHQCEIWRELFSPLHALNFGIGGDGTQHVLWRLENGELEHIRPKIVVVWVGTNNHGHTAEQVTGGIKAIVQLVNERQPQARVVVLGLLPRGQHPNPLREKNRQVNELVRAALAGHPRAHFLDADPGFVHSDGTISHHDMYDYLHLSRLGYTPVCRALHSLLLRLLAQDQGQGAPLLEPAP
pPAFAH FP conf: pPAFAH (human) inhibition, confirmed; shares compounds with pPAFAH FP inh; recombinant pPAFAH, FP-Rh probe fluorescence polarization; inhibition, % at 3.39 µM; hit rate 72% among 2,300; AID 463230;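 active = mean inhibition of the triplicate above the hit cutoff set for the earlier primary screen, cut at about 25% in these data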;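 also: 0% = enzyme with DMSO and 100% = wells lacking pPAFAH enzyme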
An asterisk follows results filed as active.

Screening Cc1ccccc1C(=O)N(Cc1cccs1)C1CCS(=O)(=O)C1 (centres undefined) returned PREPL inhibitor -8, Apaf1 inhib 2, pPAFAH FP inh 0, PAFAH2 inh 4, PAFAH1B2 inh 6 and PAFAH1B3 FP inh 11.
Screening Cc1ccc2nc(N(CCCN(C)C)C(=O)CCc3ccccc3)sc2c1 returned PREPL inhibitor -50, pPAFAH FP inh 3, PAFAH2 inh -2, PAFAH1B2 inh 2 and PAFAH1B3 FP inh 7.
Screening COc1cccc(/C=N/NC(=O)CNC(=O)COc2ccccc2)c1O returned PREPL inhibitor 6, Apaf1 inhib -23, pPAFAH FP inh 4, PAFAH2 inh 3, PAFAH1B2 inh 7 and PAFAH1B3 FP inh 11.
`N#CC1=C(N)C2=C(N3CCCCC3)CCCC2C1(C#N)C#N` (centres undefined) gave PREPL inhibitor 6, Apaf1 inhib 5, pPAFAH FP inh 38*, PAFAH2 inh 40*, PAFAH1B2 inh 26*, PAFAH1B3 FP inh 46* and pPAFAH FP conf 5.
For Cc1ccc(NC(=O)CN(C)Cc2cccs2)cc1Cl the results were PREPL inhibitor -14, Apaf1 inhib 12, pPAFAH FP inh 13, PAFAH2 inh 5, PAFAH1B2 inh -1 and PAFAH1B3 FP inh 3.
Screening CN1CCN(Cc2cc(=O)oc3cc4c(cc23)CCC4)CC1 returned PREPL inhibitor 13, Apaf1 inhib 4, pPAFAH FP inh 37*, PAFAH2 inh 0, PAFAH1B2 inh 7, PAFAH1B3 FP inh 2 and pPAFAH FP conf 9.
`N#Cc1c(F)cccc1NCCCn1ccnc1` gave PREPL inhibitor 2, Apaf1 inhib -17, pPAFAH FP inh 3, PAFAH2 inh 0, PAFAH1B2 inh -7 and PAFAH1B3 FP inh 4.
Screening O=S(=O)(Nc1ccc(Cl)cc1)c1ccc(N2CCOCC2)c(NC(=S)NCCN2CCOCC2)c1 returned PREPL inhibitor -9, Apaf1 inhib 10, pPAFAH FP inh 58*, PAFAH2 inh 7, PAFAH1B2 inh -1, PAFAH1B3 FP inh 2 and pPAFAH FP conf 59*.
`O=S1(=O)N=C(N/N=C/c2ccccn2)c2ccccc21` gave PREPL inhibitor 2, Apaf1 inhib 6, pPAFAH FP inh 76*, PAFAH2 inh 2, PAFAH1B2 inh 1, PAFAH1B3 FP inh 16 and pPAFAH FP conf 2.
Screening C[C@H]1CN([C@@H](C)CO)C(=O)c2cccc(NS(=O)(=O)c3ccc(F)cc3)c2O[C@H]1CN(C)Cc1ccc(Cl)c(Cl)c1 returned PREPL inhibitor 24, Apaf1 inhib 31, pPAFAH FP inh 37*, PAFAH2 inh 2, PAFAH1B2 inh 3, PAFAH1B3 FP inh -4 and pPAFAH FP conf 46*.
For CCC(=O)c1ccc(OCC(=O)OCC(=O)NCc2cccs2)cc1 the results were PREPL inhibitor -4, Apaf1 inhib -2, pPAFAH FP inh 6, PAFAH2 inh -4, PAFAH1B2 inh 0 and PAFAH1B3 FP inh 11.
CNC(=S)N1N=C(c2cccs2)CC1c1ccc(OC)cc1 (centres undefined) was read as PREPL inhibitor 13, Apaf1 inhib -2, pPAFAH FP inh 9, PAFAH2 inh -12, PAFAH1B2 inh 1 and PAFAH1B3 FP inh 2.
O=C1CCCC2=C1C(c1ccc(O)c(O)c1)Nc1ccc3ccccc3c12 (centres undefined) was read as PREPL inhibitor 11, Apaf1 inhib -17, pPAFAH FP inh 36*, PAFAH2 inh 5, PAFAH1B2 inh 6, PAFAH1B3 FP inh 3 and pPAFAH FP conf 31*.
O=C1NC(=Nc2ccc3ccccc3c2)S/C1=C/c1ccco1 was read as PREPL inhibitor 23, Apaf1 inhib 18, pPAFAH FP inh 55*, PAFAH2 inh 5, PAFAH1B2 inh 13, PAFAH1B3 FP inh 1 and pPAFAH FP conf 22.
`CN(C)c1ccc(C(=O)OCC(=O)NCCC2=CCCCC2)cc1` gave PREPL inhibitor 3, Apaf1 inhib -5, pPAFAH FP inh 38*, PAFAH2 inh 80*, PAFAH1B2 inh 1, PAFAH1B3 FP inh -1 and pPAFAH FP conf 24.
